{
  "source": "ChEMBL document CHEMBL4602711",
  "about": "“Catching a Moving Target: Comparative Modeling of Flaviviral NS2B-NS3 Reveals Small Molecule Zika Protease Inhibitors” (ACS Med Chem Lett, 2020)",
  "key": {"Nonstructural protein 3": {"molecular_target": "Nonstructural protein 3 (Zika virus, UniProt A0A024AXB9)", "sequence (A0A024AXB9 whole entry)": "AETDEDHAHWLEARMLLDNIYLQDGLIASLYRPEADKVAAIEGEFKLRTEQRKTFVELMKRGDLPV", "experiment": "Inhibition of Zika virus NS2B-NS3 protease using Bz-Nle-Lys-Lys-Arg-AMC as substrate preincubated for 10 mins followed by substrate addition and measured for 70 secs by fluorophotometric analysis", "procedure,_shortened": "(§1)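 Ki values were obtained by fluorescence-based protease assays, only for ligands below the 50 μM inhibition cutoff. The commercially available racemic mixtures were tested.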"}, "Genome polyprotein": {"molecular_target": "Genome polyprotein (West Nile virus, UniProt P06935)", "sequence (P06935 1371-1501 limits assumed)": "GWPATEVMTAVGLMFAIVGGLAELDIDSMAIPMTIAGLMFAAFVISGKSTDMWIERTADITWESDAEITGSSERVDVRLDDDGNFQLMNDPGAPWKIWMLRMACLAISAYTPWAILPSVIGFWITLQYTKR", "sequence (P06935 1502-2120 limits assumed)": "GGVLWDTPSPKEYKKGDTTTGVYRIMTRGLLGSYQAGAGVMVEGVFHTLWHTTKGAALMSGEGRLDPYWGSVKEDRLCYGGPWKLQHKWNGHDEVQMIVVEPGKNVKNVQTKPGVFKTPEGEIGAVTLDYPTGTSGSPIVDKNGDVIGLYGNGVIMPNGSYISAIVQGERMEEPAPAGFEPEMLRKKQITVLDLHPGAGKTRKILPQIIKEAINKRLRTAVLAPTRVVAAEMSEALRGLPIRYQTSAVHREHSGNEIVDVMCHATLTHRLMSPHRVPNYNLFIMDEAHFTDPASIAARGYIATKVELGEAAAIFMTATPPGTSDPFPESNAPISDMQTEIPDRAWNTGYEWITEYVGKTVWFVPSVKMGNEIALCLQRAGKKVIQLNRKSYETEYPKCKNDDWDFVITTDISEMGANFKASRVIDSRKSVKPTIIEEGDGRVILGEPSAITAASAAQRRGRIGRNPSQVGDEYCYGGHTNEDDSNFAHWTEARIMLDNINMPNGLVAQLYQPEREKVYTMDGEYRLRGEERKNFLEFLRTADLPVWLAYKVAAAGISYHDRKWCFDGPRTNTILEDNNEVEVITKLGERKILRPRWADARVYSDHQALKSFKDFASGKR", "experiment": "Inhibition of C-terminal His6-tagged West Nile virus NS2B (52 to 96 residues)-G4SG4-NS3 (1 to 184 residues) expressed in Escherichia coli BL21(DE3) cells using Boc-Gly-Lys-Arg-AMC33 as substrate measured for 600 secs by fluorescence based assay", "procedure,_shortened": "as §1"}, "[1]": {"molecular_target": "Nonstructural protein 3 (Zika virus) (UniProt A0A024AXB9)", "sequence (A0A024AXB9 as listed by the source)": "as the sequence (A0A024AXB9 whole entry) above", "experiment": "Inhibition of Zika virus NS2B-NS3 protease at <50 uM using Bz-Nle-Lys-Lys-Arg-AMC as substrate preincubated for 10 mins followed by substrate addition and measured for 70 secs by fluorophotometric analysis"}, "[2]": {"molecular_target": "Genome polyprotein (West Nile virus) (UniProt P06935)", "sequence (P06935 whole entry, the tested form may be a part)": "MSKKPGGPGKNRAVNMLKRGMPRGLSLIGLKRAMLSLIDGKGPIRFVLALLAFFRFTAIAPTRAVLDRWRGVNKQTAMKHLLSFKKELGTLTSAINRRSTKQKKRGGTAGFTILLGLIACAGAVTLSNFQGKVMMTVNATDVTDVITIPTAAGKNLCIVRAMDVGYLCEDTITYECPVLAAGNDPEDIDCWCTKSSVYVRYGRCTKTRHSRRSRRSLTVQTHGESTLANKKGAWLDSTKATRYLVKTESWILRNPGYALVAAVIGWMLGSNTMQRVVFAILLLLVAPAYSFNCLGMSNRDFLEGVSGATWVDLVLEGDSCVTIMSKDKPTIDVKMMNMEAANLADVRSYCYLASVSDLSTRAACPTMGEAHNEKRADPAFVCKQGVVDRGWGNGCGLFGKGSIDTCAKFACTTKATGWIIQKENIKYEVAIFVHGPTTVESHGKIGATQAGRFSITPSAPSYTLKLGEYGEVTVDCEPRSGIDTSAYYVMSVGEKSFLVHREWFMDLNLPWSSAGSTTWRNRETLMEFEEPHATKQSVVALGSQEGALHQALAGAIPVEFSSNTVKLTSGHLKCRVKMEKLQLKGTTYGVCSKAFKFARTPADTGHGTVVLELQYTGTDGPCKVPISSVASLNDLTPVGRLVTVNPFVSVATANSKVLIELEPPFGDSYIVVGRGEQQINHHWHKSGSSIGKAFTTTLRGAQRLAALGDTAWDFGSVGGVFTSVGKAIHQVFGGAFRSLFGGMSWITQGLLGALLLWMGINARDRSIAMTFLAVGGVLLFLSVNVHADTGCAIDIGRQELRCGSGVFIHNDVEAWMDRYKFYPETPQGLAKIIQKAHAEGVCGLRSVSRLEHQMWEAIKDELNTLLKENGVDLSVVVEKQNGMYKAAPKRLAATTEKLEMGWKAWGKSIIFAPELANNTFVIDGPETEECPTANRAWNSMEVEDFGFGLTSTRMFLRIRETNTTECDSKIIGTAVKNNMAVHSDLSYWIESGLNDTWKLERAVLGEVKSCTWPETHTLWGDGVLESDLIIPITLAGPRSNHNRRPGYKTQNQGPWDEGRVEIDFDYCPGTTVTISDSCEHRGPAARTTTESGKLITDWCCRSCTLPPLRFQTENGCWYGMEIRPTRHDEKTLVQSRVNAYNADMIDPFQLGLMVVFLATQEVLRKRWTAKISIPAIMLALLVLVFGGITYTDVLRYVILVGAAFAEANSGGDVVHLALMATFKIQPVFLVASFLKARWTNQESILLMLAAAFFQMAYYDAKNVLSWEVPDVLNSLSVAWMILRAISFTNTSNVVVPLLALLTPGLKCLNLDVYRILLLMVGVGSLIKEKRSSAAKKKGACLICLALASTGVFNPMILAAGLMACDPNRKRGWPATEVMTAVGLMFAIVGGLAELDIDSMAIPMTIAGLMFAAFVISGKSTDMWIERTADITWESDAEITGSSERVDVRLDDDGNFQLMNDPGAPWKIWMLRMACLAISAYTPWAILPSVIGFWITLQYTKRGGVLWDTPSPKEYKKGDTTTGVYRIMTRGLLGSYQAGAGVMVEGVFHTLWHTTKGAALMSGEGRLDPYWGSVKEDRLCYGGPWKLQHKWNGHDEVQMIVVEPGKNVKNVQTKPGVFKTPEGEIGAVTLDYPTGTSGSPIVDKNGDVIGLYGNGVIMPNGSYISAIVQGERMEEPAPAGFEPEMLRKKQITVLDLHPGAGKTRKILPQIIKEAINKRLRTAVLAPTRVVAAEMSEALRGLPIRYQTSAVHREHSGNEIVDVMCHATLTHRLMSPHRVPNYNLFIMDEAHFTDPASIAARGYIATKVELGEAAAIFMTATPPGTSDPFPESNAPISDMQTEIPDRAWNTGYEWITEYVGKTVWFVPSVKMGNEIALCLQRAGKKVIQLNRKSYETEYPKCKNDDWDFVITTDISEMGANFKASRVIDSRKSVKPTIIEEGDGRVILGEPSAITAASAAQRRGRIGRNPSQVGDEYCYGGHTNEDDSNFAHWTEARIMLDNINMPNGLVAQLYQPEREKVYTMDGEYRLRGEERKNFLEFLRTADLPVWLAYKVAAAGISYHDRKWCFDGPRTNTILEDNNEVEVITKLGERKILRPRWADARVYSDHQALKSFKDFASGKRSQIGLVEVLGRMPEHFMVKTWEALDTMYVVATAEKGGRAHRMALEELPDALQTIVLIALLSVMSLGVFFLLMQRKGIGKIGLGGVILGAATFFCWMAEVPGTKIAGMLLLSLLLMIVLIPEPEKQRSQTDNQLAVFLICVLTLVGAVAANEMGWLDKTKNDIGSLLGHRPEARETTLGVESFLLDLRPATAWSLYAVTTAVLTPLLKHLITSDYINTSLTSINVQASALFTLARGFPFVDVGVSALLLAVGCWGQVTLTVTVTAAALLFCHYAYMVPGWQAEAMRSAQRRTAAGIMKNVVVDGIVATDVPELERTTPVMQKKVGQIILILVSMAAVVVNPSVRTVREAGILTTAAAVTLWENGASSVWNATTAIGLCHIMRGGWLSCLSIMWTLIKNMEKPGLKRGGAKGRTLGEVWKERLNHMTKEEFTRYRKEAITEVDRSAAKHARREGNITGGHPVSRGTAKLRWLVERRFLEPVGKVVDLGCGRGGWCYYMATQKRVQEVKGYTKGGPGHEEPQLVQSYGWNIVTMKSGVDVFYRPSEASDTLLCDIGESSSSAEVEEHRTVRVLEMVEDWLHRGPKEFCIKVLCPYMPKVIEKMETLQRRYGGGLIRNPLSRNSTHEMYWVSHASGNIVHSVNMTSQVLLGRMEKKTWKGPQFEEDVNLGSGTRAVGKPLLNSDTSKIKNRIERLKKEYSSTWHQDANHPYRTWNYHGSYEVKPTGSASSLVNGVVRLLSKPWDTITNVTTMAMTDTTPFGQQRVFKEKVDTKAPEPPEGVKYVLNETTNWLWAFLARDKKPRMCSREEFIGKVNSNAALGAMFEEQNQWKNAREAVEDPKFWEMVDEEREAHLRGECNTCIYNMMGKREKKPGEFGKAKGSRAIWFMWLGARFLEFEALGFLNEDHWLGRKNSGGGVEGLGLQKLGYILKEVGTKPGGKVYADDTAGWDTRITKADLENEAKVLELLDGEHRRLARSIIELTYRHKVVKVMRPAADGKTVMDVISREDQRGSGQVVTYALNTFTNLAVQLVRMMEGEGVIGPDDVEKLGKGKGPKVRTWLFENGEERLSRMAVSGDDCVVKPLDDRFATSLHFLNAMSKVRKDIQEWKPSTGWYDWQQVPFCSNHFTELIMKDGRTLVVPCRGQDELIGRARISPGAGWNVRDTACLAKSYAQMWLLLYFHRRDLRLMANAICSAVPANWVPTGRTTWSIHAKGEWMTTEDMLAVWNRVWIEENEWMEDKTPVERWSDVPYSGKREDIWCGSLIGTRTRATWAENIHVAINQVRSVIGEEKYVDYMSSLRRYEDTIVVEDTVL", "experiment": "Inhibition of C-terminal His6-tagged West Nile virus NS2B (52 to 96 residues)-G4SG4-NS3 (1 to 184 residues) expressed in Escherichia coli BL21(DE3) cells at <50 uM using Boc-Gly-Lys-Arg-AMC33 as substrate measured for 600 secs by fluorescence based assay"}, "[3]": {"experiment": "Inhibition of N-terminal His6-tagged DENV2 NS2B-NS3 protease using Boc-Gly-Lys-Arg-AMC33 as substrate measured for 600 secs by fluorescence based assay", "set-up": "species or system dengue virus type 2", "procedure,_shortened": "as §1"}, "dengue virus type 2": {"tested_on": "dengue virus type 2", "experiment": "Inhibition of N-terminal His6-tagged DENV2 NS2B-NS3 protease at<50 uM using Boc-Gly-Lys-Arg-AMC33 as substrate measured for 600 secs by fluorescence based assay"}},
  "note": "Activity calls are given as the source filed them.",
  "data": [
    {"smiles": "COc1cc(CN2CC(O)C2)ccc1OCC(O)CN1CCC(O)CC1", "note": "(stereo not given)", "values": [
      {"measurement": "Ki", "setting": "Nonstructural protein 3", "value": 11.5, "unit": "µM"},
      {"measurement": "Ki", "setting": "Genome polyprotein", "value": 7.4, "unit": "µM"},
      {"measurement": "inhibition", "setting": "[1]", "value": "Active"},
      {"measurement": "inhibition", "setting": "[2]", "value": "Active"}
    ]},
    {"smiles": "Cc1ccc(C(=O)NCC(O)CN2CCCC2)cc1OCCN", "note": "(stereo not given)", "values": [
      {"measurement": "Ki", "setting": "Nonstructural protein 3", "value": 2.3, "unit": "µM"},
      {"measurement": "Ki", "setting": "Genome polyprotein", "value": 25.5, "unit": "µM"},
      {"measurement": "Ki", "setting": "[3]", "value": 0.09, "unit": "µM"},
      {"measurement": "inhibition", "setting": "[1]", "value": "Active"},
      {"measurement": "inhibition", "setting": "[2]", "value": "Active"},
      {"measurement": "inhibition", "setting": "dengue virus type 2", "value": "Active"}
    ]}
  ]
}
